The values below come from ChEMBL document CHEMBL4257531, “The role of aryl-topology in balancing between selective and dual 5-HT7R/5-HT1A actions of 3,5-substituted hydantoins” (Medchemcomm, 2018).

For data set [1], the target named is 5-hydroxytryptamine receptor 7 (Homo sapiens, UniProt P34969). In words: Displacement of [3H]-5-carboxamidotryptamine from human 5-HT7B receptor expressed in HEK293 cell membranes after 1 hr by microbeta counting method. In general terms: Loss of bound radioactivity is the signal in a displacement assay; it reports binding, not function.
Sequence of 5-hydroxytryptamine receptor 7 (P34969 whole entry): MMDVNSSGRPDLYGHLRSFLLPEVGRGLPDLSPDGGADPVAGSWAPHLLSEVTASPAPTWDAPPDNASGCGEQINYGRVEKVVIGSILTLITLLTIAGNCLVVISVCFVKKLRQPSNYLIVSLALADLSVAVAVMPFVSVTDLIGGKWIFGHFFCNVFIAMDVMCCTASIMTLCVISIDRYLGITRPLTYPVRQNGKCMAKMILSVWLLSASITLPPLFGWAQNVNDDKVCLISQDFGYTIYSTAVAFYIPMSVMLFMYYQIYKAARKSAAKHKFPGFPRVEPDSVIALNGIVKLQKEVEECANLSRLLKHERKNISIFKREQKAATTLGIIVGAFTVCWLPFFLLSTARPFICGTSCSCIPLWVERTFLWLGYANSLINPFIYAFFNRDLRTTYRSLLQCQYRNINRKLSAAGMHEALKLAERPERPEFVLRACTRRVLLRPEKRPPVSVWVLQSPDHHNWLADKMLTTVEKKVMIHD
A further data set addresses D(2) dopamine receptor (Homo sapiens, UniProt P14416). Nature of the data set: Displacement of [3H]-raclopride from human D2L receptor expressed in HEK293 cell membranes after 1 hr by microbeta counting method.
The target in data set [2] is T1, 5-hydroxytryptamine receptor 1A (Homo sapiens, UniProt P08908).
T1 sequence (P08908 whole entry): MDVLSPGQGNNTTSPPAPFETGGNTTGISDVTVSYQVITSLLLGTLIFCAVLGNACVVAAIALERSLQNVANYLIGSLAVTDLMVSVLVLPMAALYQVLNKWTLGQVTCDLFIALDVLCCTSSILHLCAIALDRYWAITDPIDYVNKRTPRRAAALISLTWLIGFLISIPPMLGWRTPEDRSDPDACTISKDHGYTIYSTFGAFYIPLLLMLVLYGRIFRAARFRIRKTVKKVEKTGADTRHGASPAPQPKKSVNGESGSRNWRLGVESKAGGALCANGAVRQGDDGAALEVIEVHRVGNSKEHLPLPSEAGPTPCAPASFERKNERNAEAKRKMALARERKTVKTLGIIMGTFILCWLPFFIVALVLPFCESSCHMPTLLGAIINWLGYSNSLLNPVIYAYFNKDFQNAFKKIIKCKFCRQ
In words: Displacement of [3H]-8-OH-DPAT from human 5-HT1A receptor expressed in HEK293 cell membranes after 1 hr by microbeta counting method.

The nature of data set [3]: Half life in CD-1 mouse liver microsomes by UPLC-MS analysis. To be noted: for t1/2: mouse, microsomes. The data set is classed as ADME, microsome. In outline: (§1)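 Mouse liver microsomes with NADPH regeneration system; incubation followed by UPLC-MS with ion fragmentation. Percent substrate remaining read after 120 min; t1/2 and hepatic intrinsic clearance calculated.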
In general terms: Liver microsomes are a subcellular fraction often used to study metabolism.

A short description of data set [4]: Intrinsic clearance in CD-1 mouse liver microsomes by UPLC-MS analysis. To be noted: read-out: CLH. The data set is classed as ADME, microsome. In outline: as §1
The species entered for the next data set is Homo sapiens. In words: Selectivity ratio of Ki for 5-HT1A receptor (unknown origin) to Ki for 5-HT7 receptor (unknown origin). In outline:
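Competition binding on membranes of HEK-293 cells stably expressing human 5-HT1A or 5-HT7b receptors. 5-HT1A used 2.5 nM [3H]-8-OH-DPAT at room temperature; 5-HT7b used 0.8 nM [3H]-5-CT at 37 °C. Both ran 1 h, with 10 μM 5-HT for nonspecific binding. Seven concentrations (10–10–10–4 M) were tested in triplicate, with filtration read-out.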

The nature of data set [5]: Metabolic stability in CD-1 mouse liver microsomes assessed as parent compound remaining after 120 mins by UPLC-MS analysis. Format: ADME, microsome. To be noted: 2 h. In outline:
as §1

The test system of data set [6] is HEK293. Nature of the data set: Cytotoxicity against HEK293 cells assessed as reduction in cell viability at 1 uM after 72 hrs by MTS assay. The data set is classed as cell-based. To be noted: human, hek293, 72 h. In outline: (§2)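 Viability by MTS, absorbance at 490 nm, after 72 h exposure at 0.1–100 μM; doxorubicin 1 μM as positive control. HepG2 only: CCCP 10 μM as additional control. Significance versus negative control by one-way ANOVA with Bonferroni test.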

Data set [7] has as its system HepG2. Nature of the data set: Cytotoxicity against human HepG2 cells assessed as reduction in cell viability at 1 uM after 72 hrs by MTS assay. To be noted: hepg2, 72 h. Format: cell-based. A digest of the protocol:
as §2
(Tetrazolium dyes change colour on reduction, which living cells bring about.)

Data set [8] concerns HEK293. Nature of the data set: Cytotoxicity against HEK293 cells assessed as reduction in cell viability at 0.1 to 10 uM after 72 hrs by MTS assay. The data set is classed as cell-based. The note with it: human, hek293, 72 h. A digest of the protocol:
as §2

Data set [9] deals with HepG2. In words: Cytotoxicity against human HepG2 cells assessed as reduction in cell viability at 100 uM after 72 hrs by MTS assay. Format: cell-based. To be noted: hepg2, 72 h. A digest of the protocol:
as §2

Data set [10] relates to HepG2. In words: Cytotoxicity against human HepG2 cells assessed as reduction in cell viability at 0.1 to 10 uM after 72 hrs by MTS assay. The note with it: hepg2, 72 h. The data set is classed as cell-based. A digest of the protocol:
as §2

Data set [11] concerns HEK293. In words: Cytotoxicity against HEK293 cells assessed as reduction in cell viability at 100 uM after 72 hrs by MTS assay. Format: cell-based. The note with it: human, hek293, 72 h. A digest of the protocol:
as §2

Data set [12] is described as follows: Drug metabolism in CD-1 mouse liver microsomes after 120 mins by UPLC-MS analysis. Format: ADME, microsome. To be noted: for metabolised at 2 h: CD-1, mouse, liver microsomes, read-out: Drug metabolism. A digest of the protocol: as §1
Data set [13] relates to HEK293. Nature of the data set: Cytotoxicity against HEK293 cells assessed as reduction in cell viability after 72 hrs by MTS assay. The note with it: human, hek293, 72 h.
The test system of data set [14] is HepG2. Nature of the data set: Cytotoxicity against human HepG2 cells assessed as reduction in cell viability at 10 uM after 72 hrs by MTS assay. The note with it: hepg2, 72 h. The data set is classed as cell-based. In outline: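 Cells exposed to test compound across 0.1–100 μM (four concentrations) for 72 h. Viability read by MTS assay, absorbance at 490 nm. Positive controls: doxorubicin 1 μM for both lines, plus CCCP 10 μM for HepG2 only. Significance versus negative control assessed by one-way ANOVA with Bonferroni's test.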

One may read the Ki as a dissociation constant, usually derived from enzyme kinetics or from competition with a known ligand. Read a high Ki as weaker binding. What is called half-life is the time needed for the level to fall by half in the phase considered. Read a high half-life as slow loss.

Sequence of D(2) dopamine receptor (P14416 whole entry): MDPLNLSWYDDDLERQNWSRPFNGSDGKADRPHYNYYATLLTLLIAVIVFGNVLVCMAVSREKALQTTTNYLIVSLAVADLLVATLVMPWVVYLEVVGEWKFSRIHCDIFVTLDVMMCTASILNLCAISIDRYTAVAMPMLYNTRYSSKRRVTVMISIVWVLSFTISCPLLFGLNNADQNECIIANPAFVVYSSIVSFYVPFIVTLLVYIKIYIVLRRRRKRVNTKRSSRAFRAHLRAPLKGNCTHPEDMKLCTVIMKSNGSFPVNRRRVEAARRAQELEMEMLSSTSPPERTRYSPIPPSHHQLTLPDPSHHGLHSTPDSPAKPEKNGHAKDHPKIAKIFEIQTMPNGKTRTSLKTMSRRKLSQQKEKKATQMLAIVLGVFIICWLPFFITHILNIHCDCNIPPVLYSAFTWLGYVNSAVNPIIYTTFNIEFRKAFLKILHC

On to `CC1(c2cccc3ccccc23)NC(=O)N(CC(O)CN2CCN(c3ccccc3C#N)CC2)C1=O` (configuration not stated), for which the results for the inhibitory constant (Ki) (in [1]; on D(2) dopamine receptor; in data set [2]) were 19 nM, 416 nM and 1230 nM, respectively.

On to `CC1(c2cccc3ccccc23)NC(=O)N(CC(O)CN2CCN(C(c3ccccc3)c3ccccc3)CC2)C1=O` (configuration not stated), for which the Ki in data set [1] amounted to 224 nM; at D(2) dopamine receptor it was 273 nM; in data set [2], 413000 nM.

With `CC1(C)NC(=O)N(CC(O)CN2CCN(C(c3ccccc3)c3ccccc3)CC2)C1=O` (configuration not stated), the Ki in [1] came out at 824 nM; on D(2) dopamine receptor, 1150 nM; in data set [2] it was 15100 nM.

For the compound `CC1(c2ccc(F)cc2)NC(=O)N(CC(O)CN2CCN(C(=O)c3ccccc3)CC2)C1=O` (configuration not stated), the inhibition constant (Ki) in data set [1] is 3610 nM; on D(2) dopamine receptor, 10100 nM; in data set [2], 6220 nM.

On to `CC1(C)NC(=O)N(CC(O)CN2CCN(c3ccccc3C#N)CC2)C1=O` (configuration not stated), for which the results for the Ki (in [1]; at D(2) dopamine receptor; in data set [2]) were 209 nM, 3430 nM and 1160 nM, respectively.

Regarding `CC1(c2ccc(F)cc2)NC(=O)N(CC(O)CN2CCc3ccccc3C2)C1=O` (configuration not stated), the inhibition constant (Ki) in data set [1] is 888 nM; on D(2) dopamine receptor, 5850 nM; in [2], 1550 nM.

As to `CC1(c2ccc(F)cc2)NC(=O)N(CC(O)CN2CCC(Oc3ccccc3)CC2)C1=O` (configuration not stated), the inhibitory constant (Ki) in data set [1] stood at 165 nM; on D(2) dopamine receptor it was 4350 nM; in data set [2], 5210 nM.

Take `CC1(c2ccc(F)cc2)NC(=O)N(CC(O)CN2CCN(Cc3cccc4ccccc34)CC2)C1=O` (configuration not stated): the Ki came out at 2170 nM in data set [1], 5230 nM at D(2) dopamine receptor and 5580 nM in data set [2].

The compound `CC1(c2ccc(F)cc2)NC(=O)N(CC(O)CN2CCN(C(c3ccccc3)c3ccccc3)CC2)C1=O` (configuration not stated) registered a t1/2 in data set [3] of 2.625 h. Further, the CLint scaled in data set [4] amounted to 17.2 mL/min/kg. Moreover, the Ratio Ki in the data set filed under Homo sapiens came to 71. In data set [5], the Stability is recorded as 20%.

Turning to `COc1cccc2c1C(=O)c1c(O)c3c(c(O)c1C2=O)C[C@@](O)(C(=O)CO)C[C@@H]3O[C@H]1C[C@H](N)[C@H](O)[C@H](C)O1` [DOXORUBICIN], the Activity result with HEK293 [6] and in the data set with HepG2 [7] was “Toxic” throughout.

`CC1(c2ccc(F)cc2)NC(=O)N(CC(O)CN2CCN(Cc3ccccc3)CC2)C1=O` (configuration not stated): the Ki in data set [1] worked out at 2080 nM; at D(2) dopamine receptor, 20000 nM; in data set [2], 378000 nM.

Consider `CC1(c2ccc(F)cc2)NC(=O)N(CC(O)CN2CCN(c3cccc4ccccc34)CC2)C1=O` (configuration not stated), for which, in data set [3], the t1/2 amounted to 0.75 h. In addition, the results for the Ki (in data set [1]; at D(2) dopamine receptor; in data set [2]) were 11 nM, 295 nM and 19 nM, respectively. Further, in data set [4], the CLint scaled was determined as 60.3 mL/min/kg. Besides, the Activity entry was “Non-Toxic” with HEK293 [8], “Toxic” in the data set with HepG2 [9], “Non-Toxic” in the data set on HepG2 [10] and “Toxic” in the data set with HEK293 [11]. The Stability in data set [5] worked out at 65%. The metabolised at 2 h in [12] was 65 to 70%.

In the case of `CC1(c2ccc3ccccc3c2)NC(=O)N(CC(O)CN2CCN(c3ccccc3C#N)CC2)C1=O` (configuration not stated), the Ki in data set [1] is 3 nM; on D(2) dopamine receptor it was 264 nM; in data set [2], 129 nM.

As to `CC1(c2ccc(F)cc2)NC(=O)N(CC(O)CN2CCC(Oc3ccc(Cl)cc3)CC2)C1=O` (configuration not stated), the Ki came out at 172 nM in [1], 4120 nM on D(2) dopamine receptor and 21500 nM in [2].

As to `COc1ccccc1N1CCN(CC(O)CN2C(=O)NC(C)(C)C2=O)CC1` (configuration not stated), the Ki came to 125 nM in data set [1], 2130 nM on D(2) dopamine receptor and 489 nM in [2].

`N#CC(C#N)=NNc1cccc(Cl)c1` [CARBONYL CYANIDE M-CHLOROPHENYLHYDRAZONE]: the Activity result with HEK293 [13] and with HepG2 [14] was “Toxic” in each case.

As to `COc1ccccc1N1CCN(CC(O)CN2C(=O)NC(C)(c3ccc4ccccc4c3)C2=O)CC1` (configuration not stated), the t1/2 in data set [3] came to 1.04 h. Further, the inhibitory constant (Ki) in data set [1] worked out at 3 nM; at D(2) dopamine receptor it was 153 nM; in data set [2], 128 nM. Besides, the CLint scaled in data set [4] was 43.4 mL/min/kg. Further, the Activity entry in the data set with HEK293 [8] was “Non-Toxic”; in the data set on HepG2 [9], “Toxic”; with HepG2 [10], “Non-Toxic”; with HEK293 [11] it was “Toxic”. Moreover, in data set [5], the Stability is 70%. In addition, in data set [12], the metabolised at 2 h lay within 65 to 70%.

`COc1ccccc1N1CCN(CC(O)CN2C(=O)NC(C)(c3cccc4ccccc34)C2=O)CC1` (configuration not stated): the half-life in data set [3] (CD-1, mouse, liver microsomes) is 1.57 h. Moreover, the results for the Ki (in data set [1]; at D(2) dopamine receptor; in [2]) were 5 nM, 256 nM and 326 nM, respectively. Moreover, the CLint scaled in data set [4] was found to be 29 mL/min/kg. For the same compound, the Activity result is on record as “Non-Toxic” in the data set on HEK293 [8], “Toxic” in the data set on HepG2 [9], “Non-Toxic” with HepG2 [10] and “Toxic” in the data set with HEK293 [11]. For the same compound, the Stability in data set [5] is listed as 40%. This compound had a Drug metabolism in [12] (mouse, microsomes, 2 h) of 40%.
